Results reported in ChEMBL document CHEMBL1122803, “Folate antagonists. 22. Antimalarial and antibacterial effects of 2,4-diamino-6-quinazolinesulfonamides” (1984).
≈ marks a conversion by molar mass, not a printed value.

Assays:
[1] = tested on: Plasmodium berghei; test: Antimalarial activity as survivor numbers at day 60 for drug-sensitive Plasmodium berghei infected mice (Mus musculus) at 320 mg/kg subcutaneous dose over 72 hrs; type: functional
Method in brief: (§1)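 Mice infected with drug-sensitive P. berghei got one subcutaneous dose in sesame or peanut oil 72 h postinfection. Read-out is the number of mice alive at 60 days postinfection, termed "cured", without subinoculation to confirm parasitological cure. Groups of five per dose, or 10 where indicated.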

[2] = tested on: Plasmodium berghei; test: Antimalarial activity as survivor numbers at day 60 for drug-sensitive Plasmodium berghei infected mice (Mus musculus) at 40 mg/kg subcutaneous dose over 72 hr; type: functional; method in brief: as §1
[3] = tested on: Plasmodium berghei; test: Antimalarial activity as survivor numbers at day 60 for drug-sensitive Plasmodium berghei infected mice (Mus musculus) at 80 mg/kg subcutaneous dose over 72 hr; type: functional; method in brief: as §1
[4] = tested on: Plasmodium berghei; test: Antimalarial activity as survivor number at day 60 against drug-sensitive Plasmodium berghei infected mice (Mus musculus) at 160 mg/kg subcutaneous dose after 72 hr; type: functional; method in brief: as §1
[5] = tested on: Escherichia coli; test: Compound was tested in vitro against Escherichia coli Vogel, by gradient-plate test; type: functional
Method in brief: (§2)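 Antibacterial testing in vitro by gradient-plate test. Read-out was the minimum inhibitory concentration, with values exceeding 25 reported as >25.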

[6] = tested on: Plasmodium berghei; test: Antimalarial activity as change in MST for drug-sensitive Plasmodium berghei infected mice (Mus musculus) at 40 mg/kg subcutaneous dose over 72hr; type: functional
[7] = tested on: Plasmodium berghei; test: Antimalarial activity as change in MST for drug-sensitive Plasmodium berghei infected mice (Mus musculus) at 640 mg/kg subcutaneous dose over 72 hr; type: functional
[8] = tested on: Plasmodium berghei; test: Antimalarial activity as change in MST against drug-sensitive Plasmodium berghei infected mice (Mus musculus) at 160 mg/kg subcutaneous dose after 72h; type: functional
[9] = tested on: Pseudomonas aeruginosa; test: Compound was tested in vitro against Pseudomonas aeruginosa 28, by gradient-plate test; type: functional; method in brief: as §2
[10] = tested on: Shigella sonnei; test: Compound was tested in vitro against Shigella sonnei C-10, by gradient-plate test; type: functional; method in brief: as §2
[11] = tested on: Staphylococcus aureus; test: In vitro antibacterial activity against […] U.C-76.; type: functional; method in brief: as §2
[12] = tested on: Enterococcus faecalis; test: In vitro antibacterial activity against Streptococcus faecalis MGH-2.; type: functional; method in brief: as §2
[13] = tested on: Staphylococcus aureus; test: In vitro antibacterial activity against […] S 18713.; type: functional; method in brief: as §2
[14] = tested on: Plasmodium berghei; test: Antimalarial activity as toxic deaths 2-5 days post infection for drug-sensitive Plasmodium berghei infected mice (Mus musculus) at 320 mg/kg subcutaneous dose over 72 hrs; type: functional
Method in brief: (§3)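 P. berghei (drug-sensitive) infected mice dosed once subcutaneously 72 h postinfection, compound in sesame or peanut oil. Read-out is the count of deaths on days 2–5 after infection, attributed to drug toxicity. Five animals per dose level, or 10 where indicated.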

[15] = tested on: Plasmodium berghei; test: Antimalarial activity as toxic deaths 2-5 days post infection for drug-sensitive Plasmodium berghei infected mice (Mus musculus) at 640 mg/kg subcutaneous dose over 72 hr; type: functional; method in brief: as §3
[16] = tested on: Plasmodium berghei; test: Antimalarial activity as survivor numbers at day 60 for drug-sensitive Plasmodium berghei infected mice (Mus musculus) at 40 mg/kg over 72 hr; type: functional; method in brief: as §1
[17] = tested on: Plasmodium berghei; test: Antimalarial activity as survivor numbers at day 60 against drug-sensitive Plasmodium berghei infected mice (Mus musculus) at 160 mg/kg subcutaneous dose after 72 hr; type: functional; method in brief: as §1
[18] = tested on: Escherichia coli; test: Tested in vitro against Escherichia coli Vogel. by gradient-plate test; type: functional; method in brief: as §2
[19] = tested on: Plasmodium berghei; test: Antimalarial activity as change in MST for drug-sensitive Plasmodium berghei infected mice (Mus musculus) at 80mg/kg subcutaneous dose over 72h; type: functional
[20] = tested on: Plasmodium berghei; test: Antimalarial activity as change in MST against drug-sensitive Plasmodium berghei infected mice (Mus musculus) at 20 mg/kg subcutaneous dose after 72h; type: functional
[21] = tested on: Plasmodium berghei; test: Antimalarial activity as survivor numbers at day 60 for drug-sensitive Plasmodium berghei infected mice (Mus musculus) at 640 mg/kg subcutaneous dose over 72 hr; type: functional; method in brief: as §1
[22] = tested on: Shigella sonnei; test: In vitro antibacterial activity against Shigella sonnei C-10.; type: functional; method in brief: as §2
[23] = tested on: Mycobacterium tuberculosis; test: In vitro antibacterial activity against Mycobacterium tuberculosis H37Rv.; type: functional
Method in brief: (§4)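 Mycobacterium tuberculosis tested in vitro by gradient-plate test; minimum inhibitory concentration reported.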

[24] = tested on: Pseudomonas aeruginosa; test: In vitro against Pseudomonas aeruginosa 28. by gradient-plate test; type: functional; method in brief: as §2
[25] = tested on: Plasmodium berghei; test: In vivo antimalarial activity against drug-sensitive Plasmodium berghei in mice (Mus musculus) after 320 mg/kg subcutaneous dose for 72 hrs as survivors 60 days post infection
[26] = tested on: Plasmodium berghei; test: Antimalarial activity as survivor numbers at day 60 for drug-sensitive Plasmodium berghei infected mice (Mus musculus) at 320 mg/kg subcutaneous dose for 72 hr; type: functional; method in brief: as §1
[27] = tested on: Plasmodium berghei; test: Antimalarial activity as change in MST for drug-sensitive Plasmodium berghei infected mice (Mus musculus) at 40 mg/kg subcutaneous dose over 72 hr; type: functional
[28] = tested on: Escherichia coli; test: Compound was tested in vitro against Escherichia coli Vogel. by gradient-plate test.; type: functional; method in brief: as §2
[29] = tested on: Mycobacterium tuberculosis; test: Compound was tested in vitro against Mycobacterium tuberculosis H37Rv. by gradient-plate test.; type: functional; method in brief: as §4
[30] = tested on: Plasmodium berghei; test: Antimalarial activity as change in MST for drug-sensitive Plasmodium berghei infected mice (Mus musculus) after 72 hrs at 320 mg/kg subcutaneous dose; type: functional
[31] = tested on: Plasmodium berghei; test: Antimalarial activity as change in MST for drug-sensitive Plasmodium berghei infected mice (Mus musculus) at 80 mg/kg subcutaneous dose over 72 hr; type: functional
[32] = tested on: Plasmodium berghei; test: Antimalarial activity as change in MST against drug-sensitive Plasmodium berghei infected mice (Mus musculus) at 20 mg/kg subcutaneous dose after 72 hr; type: functional
[33] = tested on: Plasmodium berghei; test: Antimalarial activity as change in MST against drug-sensitive Plasmodium berghei infected mice (Mus musculus) at 160 mg/kg subcutaneous dose after 72 hr; type: functional
[34] = tested on: Pseudomonas aeruginosa; test: Compound was tested in vitro against Pseudomonas aeruginosa 28. by gradient-plate test.; type: functional; method in brief: as §2
[35] = tested on: Shigella sonnei; test: Compound was tested in vitro against Shigella sonnei C-10. by gradient-plate test.; type: functional; method in brief: as §2
[36] = tested on: Staphylococcus aureus; test: Compound was tested in vitro against […] S 18713 by gradient-plate test.; type: functional; method in brief: as §2
[37] = tested on: Staphylococcus aureus; test: Compound was tested in vitro against […] U.C-76. by gradient-plate test.; type: functional; method in brief: as §2
[38] = tested on: Enterococcus faecalis; test: Compound was tested in vitro against Streptococcus faecalis MGH-2. by gradient-plate test.; type: functional; method in brief: as §2
[39] = tested on: Plasmodium berghei; test: Antimalarial activity as survivor numbers at day 60 for drug-sensitive Plasmodium berghei infected mice (Mus musculus) at 320 mg/kg over 72 hr; type: functional; method in brief: as §1
[40] = tested on: Plasmodium berghei; test: Antimalarial activity as survivor numbers at day 60 for drug-sensitive Plasmodium berghei infected mice (Mus musculus) at 320 mg/kg subcutaneous dose over 72 hr; type: functional; method in brief: as §1
[41] = tested on: Plasmodium berghei; test: Antimalarial activity as toxic deaths 2-5 days post infection for drug-sensitive Plasmodium berghei infected mice (Mus musculus) at 320 mg/kg subcutaneous dose over 72 hr; type: functional; method in brief: as §3
[42] = tested on: Plasmodium berghei; test: Antimalarial activity as survivor numbers at day 60 against drug-sensitive Plasmodium berghei infected mice (Mus musculus) at 20 mg/kg subcutaneous dose after 72 hr; type: functional; method in brief: as §1
[43] = tested on: Plasmodium berghei; test: Antimalarial activity as survivor number at day 60 for drug-sensitive Plasmodium berghei infected mice (Mus musculus) at 640 mg/kg subcutaneous dose over 72 hr; type: functional; method in brief: as §1

Nc1nc(N)c2cc(S(=O)(=O)c3ccc4ccccc4c3)ccc2n1
survivors at day 60 [1]: 5 | survivors at day 60 [2]: 5 | survivors at day 60 [3]: 5 | survivors at day 60 [4]: 5

Nc1nc(N)c2cc(S(N)(=O)=O)ccc2n1
MIC [5]: > 25 µg/mL | Delta MST [6]: 0.1 days | Delta MST [7]: 0.3 days | Delta MST [8]: 0.3 days | MIC [9]: > 25 µg/mL | MIC [10]: > 25 µg/mL | MIC [11]: > 25 µg/mL | MIC [12]: > 25 µg/mL | MIC [13]: > 25 µg/mL

Nc1nc(N)c2c(Cl)c(NCc3ccc(Cl)c(Cl)c3)ccc2n1
toxic deaths [14]: 5 | toxic deaths [15]: 5 | survivors at day 60 [3]: 5 | survivors at day 60 [16]: 5 | survivors at day 60 [17]: 5

Nc1nc(N)c2cc(S(=O)(=O)N3CCOCC3)ccc2n1
MIC [18]: > 25 µg/mL | Delta MST [6]: 4.7 days | Delta MST [19]: 14.5 days | Delta MST [20]: 1.7 days | survivors at day 60 [17]: 10 | survivors at day 60 [21]: 10 | MIC [22]: > 25 µg/mL | MIC [11]: 2 µg/mL (≈ 6.47 µM) | MIC [12]: < 0.25 µg/mL | MIC [13]: > 25 µg/mL | MIC [23]: > 25 µg/mL | MIC [24]: > 25 µg/mL | survivors at day 60 [25]: 5

CCN(CC)S(=O)(=O)c1ccc2nc(N)nc(N)c2c1
Delta MST [26]: 5 days | Delta MST [27]: 3.3 days | Delta MST [19]: 4.3 days | Delta MST [7]: 5 days | Delta MST [20]: 0.7 days | Delta MST [8]: 9.4 days

Nc1nc(N)c2cc(S(=O)(=O)N3CCc4ccccc4C3)ccc2n1
MIC [28]: > 25 µg/mL | MIC [29]: > 25 µg/mL | Delta MST [30]: 3.9 days | Delta MST [27]: 0.3 days | Delta MST [31]: 0.7 days | Delta MST [7]: 6.3 days | Delta MST [32]: 0.3 days | Delta MST [33]: 0.7 days | MIC [34]: > 25 µg/mL | MIC [35]: > 25 µg/mL | MIC [36]: > 25 µg/mL | MIC [37]: > 25 µg/mL | MIC [38]: > 25 µg/mL

CN(C)S(=O)(=O)c1ccc2nc(N)nc(N)c2c1
Delta MST [39]: 5 days | Delta MST [27]: 8.7 days | Delta MST [19]: 16.1 days | Delta MST [20]: 7.3 days | Delta MST [8]: 15.9 days

CC1(C)N=C(N)N=C(N)N1c1ccc(Cl)cc1.Cl [CHLORCYCLOGUANIL HYDROCHLORIDE]
Delta MST [30]: 3 days | Delta MST [27]: 13.4 days | Delta MST [31]: 21.6 days | Delta MST [7]: 5 days | Delta MST [32]: 7.9 days | Delta MST [33]: 5 days

CCc1nc(N)nc(N)c1-c1ccc(Cl)cc1 [PYRIMETHAMINE]
survivors at day 60 [40]: 2 | toxic deaths [41]: 3 | Delta MST [27]: 1 days | toxic deaths [15]: 2 | survivors at day 60 [3]: 3 | Delta MST [42]: 7.7 days | survivors at day 60 [17]: 5 | survivors at day 60 [43]: 1
